Calls of active or inactive are those of the source.
How the values were obtained:
Format in all cases: functional, organism-based
Pseudomonas aeruginosa [1] = assay: Antibacterial activity against Pseudomonas aeruginosa 2 to 10 ug/L after 24 hrs by Stephenson-Wetham medium disc diffusion method in absence of amino acids
Method in brief: (§1)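 Agar diffusion. Sterile 6 mm paper disks carrying different amounts of compound were placed on Stephenson–Wetham agar (20 g/L agar) pre-seeded with the indicator bacterium. Amounts matched those of the liquid test. After 24 h at 37 °C, the diameter of the growth-inhibition zone was measured.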

Escherichia coli [2] = assay: Antibacterial activity against Escherichia coli 2 to 10 ug/L after 24 hrs by Stephenson-Wetham medium disc diffusion method in absence of amino acids; method in brief: as §1
Listeria innocua [3] = assay: Antibacterial activity against Listeria innocua 2 to 10 ug/L after 24 hrs by Stephenson-Wetham medium disc diffusion method in absence of amino acids; method in brief: as §1
Bacillus subtilis [4] = assay: Antibacterial activity against Bacillus subtilis 2 to 10 ug/L after 24 hrs by Stephenson-Wetham medium disc diffusion method in absence of amino acids; method in brief: as §1
Pseudomonas aeruginosa [5] = assay: Antibacterial activity against Pseudomonas aeruginosa 2 to 10 ug/L after 24 hrs by Stephenson-Wetham medium disc diffusion method; method in brief: as §1
Escherichia coli [6] = assay: Antibacterial activity against Escherichia coli 2 to 10 ug/L after 24 hrs by Stephenson-Wetham medium disc diffusion method; method in brief: as §1
Listeria innocua [7] = assay: Antibacterial activity against Listeria innocua 2 to 10 ug/L after 24 hrs by Stephenson-Wetham medium disc diffusion method; method in brief: as §1
Bacillus subtilis [8] = assay: Antibacterial activity against Bacillus subtilis 2 to 10 ug/L after 24 hrs by Stephenson-Wetham medium disc diffusion method; method in brief: as §1
Pseudomonas aeruginosa [9] = assay: Antibacterial activity against Pseudomonas aeruginosa 2 to 10 ug/L after 24 hrs by microdilution method
Escherichia coli [10] = assay: Antibacterial activity against Escherichia coli 2 to 10 ug/L after 24 hrs by microdilution method
Listeria innocua [11] = assay: Antibacterial activity against Listeria innocua 2 to 10 ug/L after 24 hrs by microdilution method
Bacillus subtilis [12] = assay: Antibacterial activity against Bacillus subtilis 2 to 10 ug/L after 24 hrs by microdilution method
Nakaseomyces glabratus [13] = assay: Antifungal activity against Candida glabrata at 3.5 to 1050 ug/L after 24 hrs by YNB medium disc diffusion method in absence of amino acids
Method in brief: (§2)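 Disk diffusion on yeast-seeded agar plates (20 g/L agar added), either malt extract medium or YNB without amino acids. Sterile 6 mm paper disks held varying amounts of compound, matching the liquid-assay concentrations. The growth-inhibition zone diameter was measured after 24 h at 28 °C.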

Saccharomyces cerevisiae [14] = assay: Antifungal activity against Saccharomyces cerevisiae at 3.5 to 1050 ug/L after 24 hrs by YNB medium disc diffusion method in absence of amino acids; method in brief: as §2
Candida albicans [15] = assay: Antifungal activity against Candida albicans at 3.5 to 1050 ug/L after 24 hrs by YNB medium disc diffusion method in absence of amino acids; method in brief: as §2
Nakaseomyces glabratus [16] = assay: Antifungal activity against Candida glabrata at 3.5 to 1050 ug/L after 24 hrs by malt extract medium disc diffusion method; method in brief: as §2
Saccharomyces cerevisiae [17] = assay: Antifungal activity against Saccharomyces cerevisiae at 3.5 to 1050 ug/L after 24 hrs by malt extract medium disc diffusion method; method in brief: as §2
Candida albicans [18] = assay: Antifungal activity against Candida albicans at 3.5 to 1050 ug/L after 24 hrs by malt extract medium disc diffusion method; method in brief: as §2
Nakaseomyces glabratus [19] = assay: Antifungal activity against Candida glabrata at 3.5 to 1050 ug/L after 24 hrs by microdilution method
Method in brief: (§3)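 Yeast microdilution in 24-well plates. Wells were seeded at OD600 0.1 and grown aerobically with the compound (range as in the assay line) for 24 h at 28 °C with agitation. Growth was read as OD600. Runs were in triplicate in YPD, malt extract (20 g/L), RPMI 1640, and YNB without amino acids.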

Saccharomyces cerevisiae [20] = assay: Antifungal activity against Saccharomyces cerevisiae at 3.5 to 1050 ug/L after 24 hrs by microdilution method; method in brief: as §3
Candida albicans [21] = assay: Antifungal activity against Candida albicans at 3.5 to 1050 ug/L after 24 hrs by microdilution method; method in brief: as §3

Measured: Activity

C[C@H](N)C(=O)N[C@@H](CC(=O)O)C(=O)N[C@@H](/C=C\CP(=O)(O)O)C(=O)O
not listed: Nakaseomyces glabratus [13] | Saccharomyces cerevisiae [14] | Candida albicans [15] | Nakaseomyces glabratus [16] | Saccharomyces cerevisiae [17] | Candida albicans [18] | Nakaseomyces glabratus [19] | Saccharomyces cerevisiae [20] | Candida albicans [21]
inactive: all other assays above

N=C(N)NCCC[C@H](N)C(=O)N[C@@H](/C=C\CP(=O)(O)O)C(=O)O
inactive: Nakaseomyces glabratus [13] | Saccharomyces cerevisiae [14] | Candida albicans [15] | Nakaseomyces glabratus [16] | Saccharomyces cerevisiae [17] | Candida albicans [18] | Nakaseomyces glabratus [19] | Saccharomyces cerevisiae [20] | Candida albicans [21]

— ChEMBL document CHEMBL2413044, “Synthesis and biological evaluation of potential threonine synthase inhibitors: Rhizocticin A and Plumbemycin A” (Bioorg Med Chem, 2013)
